Experimental data published in ChEMBL document CHEMBL3861974, “Discovery of a Selective Aurora A Kinase Inhibitor by Virtual Screening” (J Med Chem, 2016).

Assays:
[1] = target: T1, Aurora kinase A (Homo sapiens, UniProt O14965); assay: Inhibition of Aurora A kinase autophosphorylation at Thr288 in human HeLa Kyoto cells incubated for 20 hrs; assay type: cell-based
T1 sequence (O14965 whole entry): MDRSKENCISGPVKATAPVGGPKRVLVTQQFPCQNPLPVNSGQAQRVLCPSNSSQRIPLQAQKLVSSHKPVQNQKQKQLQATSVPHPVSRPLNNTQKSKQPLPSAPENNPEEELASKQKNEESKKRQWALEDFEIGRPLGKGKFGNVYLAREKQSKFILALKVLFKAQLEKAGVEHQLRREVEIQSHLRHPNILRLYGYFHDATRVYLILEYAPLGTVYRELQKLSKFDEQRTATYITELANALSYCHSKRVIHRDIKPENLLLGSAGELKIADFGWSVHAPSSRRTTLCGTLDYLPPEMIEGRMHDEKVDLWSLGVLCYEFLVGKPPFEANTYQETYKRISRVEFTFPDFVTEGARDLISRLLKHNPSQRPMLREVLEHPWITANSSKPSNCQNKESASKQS

[2] = Glutathione reactivity at 30 uM assessed as GSH adduct formation after 24 hrs in presence of 5 mM GSH, pH 7.4 buffer at 37 degC by LC-MS method
Method in brief: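 Test compound at 30 µM was incubated with 5 mM GSH in H2O/CH3CN (4:1) at 37 °C and followed by LC-MS over 24 h. The GSH adduct was identified by MS. Parent was quantified by integrating its 310 nm absorption peak against 9-methylcarbazole as internal control. Values are the average of two independent experiments.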

[3] = target: Phosphatidylinositol 4,5-bisphosphate 3-kinase catalytic subunit gamma isoform (Homo sapiens, UniProt P48736); assay: Binding affinity to human PIK3CG expressed in Escherichia coli BL21 cells incubated for 1 hr by active site directed binding competition assay
Method in brief: (§1)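 Kinome scan of 456 kinases using an active-site-directed binding competition assay, followed by determination of binding affinities (Kd). Aurora B in this scan was free enzyme without INCENP.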

[4] = target: T2, Mitogen-activated protein kinase kinase kinase 19 (Homo sapiens, UniProt Q56UN5); assay: Binding affinity to human YSK4 expressed in Escherichia coli BL21 cells incubated for 1 hr by active site directed binding competition assay; method in brief: as §1
T2 sequence (Q56UN5 whole entry): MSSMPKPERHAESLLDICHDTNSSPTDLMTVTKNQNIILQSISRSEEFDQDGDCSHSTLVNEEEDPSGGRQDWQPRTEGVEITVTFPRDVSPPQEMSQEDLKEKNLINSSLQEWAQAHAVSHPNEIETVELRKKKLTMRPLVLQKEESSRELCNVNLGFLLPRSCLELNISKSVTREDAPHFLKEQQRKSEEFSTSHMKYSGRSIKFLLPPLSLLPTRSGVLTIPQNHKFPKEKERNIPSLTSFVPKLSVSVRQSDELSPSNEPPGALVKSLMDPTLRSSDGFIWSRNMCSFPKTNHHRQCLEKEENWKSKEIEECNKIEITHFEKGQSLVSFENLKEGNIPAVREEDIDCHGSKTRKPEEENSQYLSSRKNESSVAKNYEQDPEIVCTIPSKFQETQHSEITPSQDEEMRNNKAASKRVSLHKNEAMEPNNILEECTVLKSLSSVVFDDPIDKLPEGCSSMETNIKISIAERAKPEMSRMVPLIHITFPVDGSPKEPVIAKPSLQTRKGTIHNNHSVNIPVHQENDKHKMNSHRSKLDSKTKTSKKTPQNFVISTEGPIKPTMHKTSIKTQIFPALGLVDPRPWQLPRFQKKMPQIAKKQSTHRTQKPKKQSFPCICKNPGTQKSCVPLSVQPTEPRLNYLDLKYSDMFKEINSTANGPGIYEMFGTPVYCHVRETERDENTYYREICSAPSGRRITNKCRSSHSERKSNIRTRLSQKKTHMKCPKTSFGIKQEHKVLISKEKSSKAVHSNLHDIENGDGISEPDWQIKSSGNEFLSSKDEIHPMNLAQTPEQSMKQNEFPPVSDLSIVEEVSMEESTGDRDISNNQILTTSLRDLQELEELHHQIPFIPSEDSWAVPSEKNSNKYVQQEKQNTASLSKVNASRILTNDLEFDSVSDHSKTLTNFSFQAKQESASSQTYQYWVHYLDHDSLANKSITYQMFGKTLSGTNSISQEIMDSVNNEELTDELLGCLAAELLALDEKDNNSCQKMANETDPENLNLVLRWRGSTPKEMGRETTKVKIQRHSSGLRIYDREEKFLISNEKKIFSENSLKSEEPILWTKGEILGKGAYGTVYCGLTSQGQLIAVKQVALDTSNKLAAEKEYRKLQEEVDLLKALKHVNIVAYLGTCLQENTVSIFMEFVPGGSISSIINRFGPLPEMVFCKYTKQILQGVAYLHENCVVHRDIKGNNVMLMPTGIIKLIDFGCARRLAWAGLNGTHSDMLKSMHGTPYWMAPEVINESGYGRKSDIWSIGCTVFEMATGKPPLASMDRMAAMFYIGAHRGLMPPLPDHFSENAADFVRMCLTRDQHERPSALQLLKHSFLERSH

[5] = target: T3, Phosphatidylinositol 5-phosphate 4-kinase type-2 gamma (Homo sapiens, UniProt Q8TBX8); assay: Binding affinity to human PIP5K2C expressed in Escherichia coli BL21 cells incubated for 1 hr by active site directed binding competition assay; method in brief: as §1
T3 sequence (Q8TBX8 whole entry): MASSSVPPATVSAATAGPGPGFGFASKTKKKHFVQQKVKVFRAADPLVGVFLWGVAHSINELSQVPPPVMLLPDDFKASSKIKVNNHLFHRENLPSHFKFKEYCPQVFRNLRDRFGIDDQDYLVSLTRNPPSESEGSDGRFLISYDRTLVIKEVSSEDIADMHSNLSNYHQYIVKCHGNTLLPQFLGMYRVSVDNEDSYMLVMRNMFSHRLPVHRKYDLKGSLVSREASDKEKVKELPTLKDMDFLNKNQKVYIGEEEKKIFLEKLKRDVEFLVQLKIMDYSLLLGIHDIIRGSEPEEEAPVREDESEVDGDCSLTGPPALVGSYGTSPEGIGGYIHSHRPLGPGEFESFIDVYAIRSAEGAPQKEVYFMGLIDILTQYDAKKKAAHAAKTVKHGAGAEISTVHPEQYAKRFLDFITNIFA

[6] = target: Aurora kinase B (Homo sapiens, UniProt Q96GD4); assay: Inhibition of Aurora B kinase in human HeLa Kyoto cells assessed as effect on distribution of phspho-histone H3 ser10 level incubated for 20 hrs
[7] = target: Macrophage colony-stimulating factor 1 receptor (Homo sapiens, UniProt P07333); assay: Binding affinity to auto-inhibited human CSF1R expressed in Escherichia coli BL21 cells incubated for 1 hr by active site directed binding competition assay; method in brief: as §1
[8] = species: Homo sapiens; assay: Selectivity index, ratio of IC50 for Aurora-B/INCENP (unknown origin) to IC50 for His-tagged human Aurora A kinase ([…] residues) expressed in Escherichia coli BL21 (DE3) Rosetta cells

Chain of Phosphatidylinositol 4,5-bisphosphate 3-kinase catalytic subunit gamma isoform (P48736 whole entry, canonical isoform): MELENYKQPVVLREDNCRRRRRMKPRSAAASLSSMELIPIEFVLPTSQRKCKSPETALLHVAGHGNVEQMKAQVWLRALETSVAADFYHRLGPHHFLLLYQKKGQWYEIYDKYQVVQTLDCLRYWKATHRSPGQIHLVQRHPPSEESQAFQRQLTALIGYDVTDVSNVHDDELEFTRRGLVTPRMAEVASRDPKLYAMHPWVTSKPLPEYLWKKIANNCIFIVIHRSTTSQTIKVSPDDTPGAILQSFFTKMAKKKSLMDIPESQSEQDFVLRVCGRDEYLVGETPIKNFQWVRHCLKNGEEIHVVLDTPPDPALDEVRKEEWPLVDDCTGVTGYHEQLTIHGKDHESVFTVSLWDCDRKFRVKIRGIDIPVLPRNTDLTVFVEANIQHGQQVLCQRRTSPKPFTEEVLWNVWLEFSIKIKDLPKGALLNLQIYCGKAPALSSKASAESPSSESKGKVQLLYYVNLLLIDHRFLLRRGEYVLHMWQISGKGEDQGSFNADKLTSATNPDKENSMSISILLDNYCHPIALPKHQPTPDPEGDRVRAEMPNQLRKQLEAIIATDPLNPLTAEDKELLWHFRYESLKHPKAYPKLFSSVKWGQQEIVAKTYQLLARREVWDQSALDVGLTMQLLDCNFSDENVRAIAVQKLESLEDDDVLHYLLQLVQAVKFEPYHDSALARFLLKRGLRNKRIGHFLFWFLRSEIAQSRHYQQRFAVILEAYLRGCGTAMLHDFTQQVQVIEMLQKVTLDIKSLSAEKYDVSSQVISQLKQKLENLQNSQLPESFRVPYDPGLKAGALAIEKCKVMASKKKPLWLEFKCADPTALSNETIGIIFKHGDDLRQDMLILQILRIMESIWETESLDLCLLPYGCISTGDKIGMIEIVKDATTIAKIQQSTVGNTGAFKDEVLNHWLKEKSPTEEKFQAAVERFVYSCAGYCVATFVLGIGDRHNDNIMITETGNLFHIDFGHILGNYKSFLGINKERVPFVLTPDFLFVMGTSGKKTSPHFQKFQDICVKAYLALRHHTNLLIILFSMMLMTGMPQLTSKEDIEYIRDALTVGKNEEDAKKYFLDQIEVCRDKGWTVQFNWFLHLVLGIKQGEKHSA
Chain of Aurora kinase B (Q96GD4 whole entry): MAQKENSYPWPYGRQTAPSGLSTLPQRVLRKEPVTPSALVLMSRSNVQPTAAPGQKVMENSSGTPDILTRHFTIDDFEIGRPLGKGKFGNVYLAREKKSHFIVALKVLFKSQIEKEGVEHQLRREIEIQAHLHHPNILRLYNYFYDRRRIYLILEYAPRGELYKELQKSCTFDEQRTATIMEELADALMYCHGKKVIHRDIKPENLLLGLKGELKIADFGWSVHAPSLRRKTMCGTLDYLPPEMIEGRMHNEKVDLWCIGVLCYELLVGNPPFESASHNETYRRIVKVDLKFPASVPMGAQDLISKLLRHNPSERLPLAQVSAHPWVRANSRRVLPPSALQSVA
Chain of Macrophage colony-stimulating factor 1 receptor (P07333 whole entry): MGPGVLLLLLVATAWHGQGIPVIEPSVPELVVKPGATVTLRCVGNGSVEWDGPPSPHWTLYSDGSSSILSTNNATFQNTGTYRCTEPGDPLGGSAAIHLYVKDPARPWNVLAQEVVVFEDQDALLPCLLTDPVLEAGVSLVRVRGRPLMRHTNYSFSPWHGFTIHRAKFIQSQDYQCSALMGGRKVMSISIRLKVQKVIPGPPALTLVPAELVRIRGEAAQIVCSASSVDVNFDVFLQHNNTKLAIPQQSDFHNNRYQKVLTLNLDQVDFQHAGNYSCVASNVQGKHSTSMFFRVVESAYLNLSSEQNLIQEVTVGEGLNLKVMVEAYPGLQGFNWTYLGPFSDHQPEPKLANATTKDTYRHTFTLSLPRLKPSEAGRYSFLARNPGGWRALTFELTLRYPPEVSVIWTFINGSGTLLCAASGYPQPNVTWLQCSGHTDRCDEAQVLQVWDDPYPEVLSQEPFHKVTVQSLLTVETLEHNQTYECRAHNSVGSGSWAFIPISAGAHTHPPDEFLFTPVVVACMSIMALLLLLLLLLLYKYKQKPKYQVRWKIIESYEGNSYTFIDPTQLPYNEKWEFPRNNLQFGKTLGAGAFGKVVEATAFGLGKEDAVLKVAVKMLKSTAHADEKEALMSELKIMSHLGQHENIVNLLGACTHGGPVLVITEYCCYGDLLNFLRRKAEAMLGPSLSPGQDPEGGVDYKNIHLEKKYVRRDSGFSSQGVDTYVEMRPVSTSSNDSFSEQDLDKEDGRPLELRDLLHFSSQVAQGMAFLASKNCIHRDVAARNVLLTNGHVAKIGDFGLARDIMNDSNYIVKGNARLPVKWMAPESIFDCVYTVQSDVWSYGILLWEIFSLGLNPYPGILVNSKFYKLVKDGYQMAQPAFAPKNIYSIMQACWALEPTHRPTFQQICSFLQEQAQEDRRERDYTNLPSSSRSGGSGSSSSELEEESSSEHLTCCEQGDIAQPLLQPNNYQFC

- IC50 [1]: 760 nM
- Kd [3]: 1500 nM
- Kd [4]: 2900 nM
- Kd [5]: 480 nM
- IC50 [6]: > 25 µM
- Kd [7]: 120 nM
Compound: CCc1ccc(/N=C2\S/C(=C\c3ccnc(Nc4ccc(C(=O)O)cn4)c3)C(=O)N2C)cc1
- Drug metabolism [2]: 50%
- Stability [2]: Stable
- Ratio IC50 [8]: 75
